Test results taken from ChEMBL document CHEMBL1781950, “Synthesis of 4-(aminoalkyl) substituted 1,3-dioxanes as potent NMDA and σ receptor antagonists” (Eur J Med Chem, 2011).
Active and inactive are the calls of the source. No cut-off for these calls is given here.

Key:
[1] = Displacement of [3H]-(+)-MK801 from NMDA receptor PCP binding site in pig cortex membrane after 90 mins by liquid scintillation counting; format: cell membranes, Sus scrofa
Method in brief: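 Pig brain cortex membranes (about 100 µg protein) incubated with 2 nM [3H]-(+)-MK-801 and at least 6 test concentrations in 5 mM Tris–acetate, 1 mM EDTA, pH 7.5, 90 min at 25 °C. Filtered on PEI-soaked GF/C filters. Non-specific binding with 10 µM (+)-MK-801. IC50 by nonlinear regression, triplicates; Ki mean ± SEM of three experiments.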

[2] = biological target: Sigma non-opioid intracellular receptor 1 (Cavia porcellus, UniProt Q60492); assay: Displacement of [3H]-(+)-pentazocine from sigma 1 receptor PCP binding site in guinea pig brain by liquid scintillation counting
Sequence of Sigma non-opioid intracellular receptor 1 (Q60492 whole entry): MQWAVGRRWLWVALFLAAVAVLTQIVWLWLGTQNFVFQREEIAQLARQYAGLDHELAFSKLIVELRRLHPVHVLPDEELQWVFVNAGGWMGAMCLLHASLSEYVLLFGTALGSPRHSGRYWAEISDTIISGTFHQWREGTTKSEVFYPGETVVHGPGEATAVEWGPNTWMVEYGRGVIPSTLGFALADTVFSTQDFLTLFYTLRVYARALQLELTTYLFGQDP

[3] = Displacement of [3H]-ditolylguanidine from sigma 2 receptor PCP binding site in rat liver membrane; format: cell membranes
Method in brief: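 Non-specific binding with 10 µM unlabelled ditolylguanidine. Triplicates; IC50 from at least 6 concentrations by nonlinear regression; Ki mean ± SEM of three experiments.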

[4] = Displacement of [3H]-(+)-MK801 from NMDA receptor PCP binding site
Method in brief: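 Pig brain cortex membranes (about 100 µg protein) incubated with test compound (at least 6 concentrations), 2 nM [3H]-(+)-MK-801 in 5 mM Tris–acetate, 1 mM EDTA, pH 7.5, 90 min at 25 °C. Filtered through polyethylenimine-soaked GF/C filters, counted by scintillation. Nonspecific binding with 10 µM (+)-MK-801. IC50 from nonlinear regression, converted to Ki. Triplicates, three independent experiments.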

Mus musculus [5] = assay: Analgesic activity against capsaicin-induced nocifensive behavior in mouse assessed as paw withdrawal latency to von Frey filament-induced pain at 32 mg/kg administered 30 mins before and measured 15 mins after capsaicin challenge; format: functional, organism-based; parameters: dose 32 mg/kg
Method in brief: (§1)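 Capsaicin injected into mid-plantar surface of right hind paw of mice; test ligand given 30 min before capsaicin. Mechanical withdrawal latency to a 1 g von Frey filament read 15 min after capsaicin; effect expressed as % analgesia.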

Mus musculus [6] = assay: Analgesic activity against capsaicin-induced nocifensive behavior in mouse assessed as paw withdrawal latency to von Frey filament-induced pain at 0.125 mg/kg administered 30 mins before and measured 15 mins after capsaicin challenge; format: functional; method in brief: as §1
Mus musculus [7] = assay: Analgesic activity against capsaicin-induced nocifensive behavior in mouse assessed as paw withdrawal latency to von Frey filament-induced pain at 0.5 mg/kg administered 30 mins before and measured 15 mins after capsaicin challenge; format: functional; method in brief: as §1
[8] = Selectivity ratio of Ki for rat sigma 2 receptor to Ki for guinea pig sigma 1 receptor
Mus musculus [9] = assay: Analgesic activity against capsaicin-induced nocifensive behavior in mouse assessed as paw withdrawal latency to von Frey filament-induced pain at 1 mg/kg administered 30 mins before and measured 15 mins after capsaicin challenge; format: functional; method in brief: as §1
Mus musculus [10] = assay: Analgesic activity against capsaicin-induced nocifensive behavior in mouse assessed as paw withdrawal latency to von Frey filament-induced pain at 0.25 mg/kg administered 30 mins before and measured 15 mins after capsaicin challenge; format: functional; method in brief: as §1

SMILES | Ki [1] [nM] | Ki [2] [nM] | Ki [3] [nM] | further results
c1ccc(C2(N3CCCCC3)CCCCC2)cc1 [PHENCYCLIDINE] | 28 | – | – | –
NCC[C@H]1COC(c2ccccc2)(c2ccccc2)O1 | 3260 | – | – | –
CC[C@]1(c2ccccc2)OC[C@H](CCN)O1 | 69 | – | – | –
CNCC[C@@H]1CCO[C@H](c2ccccc2)O1 (racemic) | > 10000 | 449 | > 10000 | –
CC[C@]1(c2ccccc2)OCC[C@@H](CN)O1 | 257 | – | – | –
NCC[C@@H]1CCOC(c2ccccc2)(c2ccccc2)O1 | 2350 | > 10000 | > 10000 | –
NC[C@@H]1CCOC(c2ccccc2)(c2ccccc2)O1 | 717 | – | – | –
CNCC[C@@H]1CCOC(c2ccccc2)(c2ccccc2)O1 | 6870 | > 10000 | > 10000 | –
CC[C@]1(c2ccccc2)OC[C@H]([C@@H]2CCCCN2)O1 [ETOXADROL] | 22 | – | – | Ki [4]: 20 nM
c1ccc(CNCCC[C@@H]2CCO[C@H](c3ccccc3)O2)cc1 (relative stereo) | > 10000 | 164 | 3890 | –
NCCC[C@@H]1CCO[C@H](c2ccccc2)O1 (relative stereo) | > 10000 | 167 | 581 | –
NCC[C@@H]1CCO[C@H](c2ccccc2)O1 (racemic) | > 10000 | 165 | > 10000 | –
NCC[C@@H]1CCOC2(O1)C1CC3CC(C1)CC2C3 (some centres undefined) | > 10000 | 1250 | > 10000 | –
CN(C)CC[C@@H]1CCO[C@H](c2ccccc2)O1 (racemic) | > 10000 | 1650 | 1830 | –
CC[C@@]1(c2ccccc2)OCC[C@@H](CCN(C)C)O1 (relative stereo) | 713 | 511 | > 10000 | –
c1ccc(C2(c3ccccc3)OC[C@H]([C@@H]3CCCCN3)O2)cc1 [DEXOXADROL] | – | – | – | Ki [4]: 23 nM
CNCCC[C@@H]1CCO[C@H](c2ccccc2)O1 (relative stereo) | > 10000 | 327 | 6320 | –
c1ccc(CNCC[C@@H]2CCO[C@H](c3ccccc3)O2)cc1 (racemic) | > 10000 | 19 | 92 | Activity (Mus musculus [5]): Active; Activity (Mus musculus [6]): 10%; Activity (Mus musculus [7]): 100%; Ratio Ki [8]: 5; Activity (Mus musculus [9]): 100%; Activity (Mus musculus [10]): 70%
CC[C@@]1(c2ccccc2)OCC[C@@H](CCNC)O1 (relative stereo) | 154 | 856 | > 10000 | –
CC[C@@]1(c2ccccc2)OCC[C@@H](CCCN)O1 (relative stereo) | 7670 | 6450 | 542 | –
Cc1ccccc1NC(=N)Nc1ccccc1C [DITOLYLGUANIDINE] | – | – | 64 | –
CC[C@@]1(c2ccccc2)OCC[C@@H](CCN)O1 (relative stereo) | 24 | 955 | > 10000 | –
c1ccc(CNCC[C@@H]2CCOC(c3ccccc3)(c3ccccc3)O2)cc1 | > 10000 | 320 | 2750 | –
CN(C)CC[C@@H]1CCOC(c2ccccc2)(c2ccccc2)O1 | > 10000 | 660 | > 10000 | –
NCCC[C@@H]1CCOC(c2ccccc2)(c2ccccc2)O1 | > 10000 | 175 | > 10000 | –
CN(C)CCC[C@@H]1CCO[C@H](c2ccccc2)O1 (relative stereo) | > 10000 | 1220 | > 10000 | –
CC[C@@]1(c2ccccc2)OCC[C@@H](CCNCc2ccccc2)O1 (relative stereo) | > 10000 | 27 | 903 | Activity (Mus musculus [5]): inactive; Ratio Ki [8]: 33
